ChEMBL document CHEMBL4411328, “Synthesis and Structural/Functional Characterization of Selective M14 Metallocarboxypeptidase Inhibitors Based on Phosphinic Pseudopeptide Scaffold: Implications on the Design of Specific Optical Probes” (J Med Chem, 2019)
Calls of active or inactive are those of the source. The rule behind the calls is not given here.

Tests used:
Carboxypeptidase A1 [1] = molecular target: T1, Carboxypeptidase A1 (Homo sapiens, UniProt P15085); test: Inhibition of human CPA1 using AAFP as substrate preincubated for 45 mins to 2 hrs measured at 30 sec intervals for 15 mins by UV/vis-spectrophotometry
T1 sequence (P15085 whole entry): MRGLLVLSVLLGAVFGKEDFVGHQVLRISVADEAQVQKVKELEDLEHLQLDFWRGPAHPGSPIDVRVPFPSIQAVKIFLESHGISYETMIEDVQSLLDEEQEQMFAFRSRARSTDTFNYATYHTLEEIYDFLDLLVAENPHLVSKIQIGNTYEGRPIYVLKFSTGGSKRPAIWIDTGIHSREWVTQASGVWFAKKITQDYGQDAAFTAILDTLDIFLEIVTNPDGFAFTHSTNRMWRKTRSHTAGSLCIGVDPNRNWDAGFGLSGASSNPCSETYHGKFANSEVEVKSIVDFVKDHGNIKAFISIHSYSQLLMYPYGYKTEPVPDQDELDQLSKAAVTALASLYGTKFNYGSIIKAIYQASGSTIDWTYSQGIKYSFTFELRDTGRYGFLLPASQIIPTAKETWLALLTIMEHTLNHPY
In short: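 hCPA1 was used at 1.0x10-8 M with AAFP substrate at 1.0x10-4 M, read at 355 nm. Enzyme and inhibitor were preincubated 45 min at 37 °C before substrate was added. Initial velocities were read every 30 sec for 15 min, in triplicate. Apparent Ki came from a fit to the tight-binding equation.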

Carboxypeptidase A4 = molecular target: T2, Carboxypeptidase A4 (Homo sapiens, UniProt Q9UI42); test: Inhibition of human CPA4 using AAFP as substrate preincubated for 45 mins to 2 hrs measured at 30 sec intervals for 15 mins by UV/vis-spectrophotometry
T2 sequence (Q9UI42 whole entry): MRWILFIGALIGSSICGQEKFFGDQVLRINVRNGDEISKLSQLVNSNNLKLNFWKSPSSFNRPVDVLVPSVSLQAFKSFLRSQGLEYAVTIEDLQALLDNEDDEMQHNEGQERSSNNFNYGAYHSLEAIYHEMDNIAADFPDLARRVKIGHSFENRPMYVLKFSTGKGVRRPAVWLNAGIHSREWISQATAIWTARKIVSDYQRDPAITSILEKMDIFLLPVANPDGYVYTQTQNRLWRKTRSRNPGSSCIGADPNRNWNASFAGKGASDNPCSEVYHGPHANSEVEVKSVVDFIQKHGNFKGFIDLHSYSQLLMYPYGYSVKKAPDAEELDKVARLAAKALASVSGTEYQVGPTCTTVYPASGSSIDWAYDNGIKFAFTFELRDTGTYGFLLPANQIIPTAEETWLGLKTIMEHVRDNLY
In short: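 Enzyme was hCPA4 at 4.3x10-8 M, with 1.0x10-4 M AAFP and detection at 355 nm. Inhibitor and enzyme were preincubated 45 min at 37 °C, then initial velocities were taken over 15 min (30 sec reads), in triplicate. Kiapp was obtained from the tight-binding fit.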

HeLa [2] = test: Cytotoxicity against human HeLa cells assessed as reduction in cell viability at 1 to 5 uM after 24 hrs by XTT assay; type: cell-based
In short: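 Cells were exposed to compound at 1 and 5 µM for 24h in culture, and viability was then read by the XTT assay.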

[3] = molecular target: T3, Carboxypeptidase A1 (Homo sapiens) (UniProt P15085); test: Inhibition of human CPA1 using AAFP as substrate assessed as association rate constant measured at pre-steady state by spectrophotometry
T3 sequence (whole entry): T1 sequence (P15085 whole entry)

[4] = molecular target: T3, Carboxypeptidase A1 (Homo sapiens); test: Inhibition of human CPA1 using AAFP as substrate assessed as dissociation rate constant measured at pre-steady state by spectrophotometry
Carboxypeptidase A1 [5] = molecular target: T1, Carboxypeptidase A1; test: Inhibition of human CPA1 using AAFP as substrate assessed as apparent first-order rate constant measured at pre-steady state by measuring Koff/Kon ratio by spectrophotometry; conditions: read-out: Ki(app)
Carboxypeptidase A1 [6] = molecular target: T1, Carboxypeptidase A1; test: Inhibition of human CPA1 using AAFP as substrate measured at pre-steady state by spectrophotometry
[7] = molecular target: T3, Carboxypeptidase A1 (Homo sapiens); test: Inhibition of human CPA1 peptide degradation activity at 5 to 500 nM using neurotensin peptide as substrate preincubated for 2 hrs followed by substrate addition and measured up to 7 hrs by MALDI-TOF/TOF spectrometry
In short: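 Human CPA1 (20nM) digested the model peptide neurotensin over a 0-7h time course, with no inhibitor or with inhibitor at 5 and 500nM. Samples were taken at intervals and analyzed by MALDI-TOF MS.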

HeLa [8] = test: Cytotoxicity against human HeLa cells by fluorescence confocal microscopy; type: cell-based
Papain (Carica papaya) = Papain (Carica papaya) (UniProt P00784); test: Inhibition of papaya papain at 1 nM to 1 mM using L-pyroglutamyl-Lphenylalanyl-L-leucine-p-nitroanilide peptide as substrate preincubated for 45 mins measured at 30 sec intervals for 15 mins by UV/vis-spectrophotometry
In short: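 Papain 4.5x10-8 M, PFLNA substrate 4.0x10-4 M, buffer 100 mM phosphate pH 6.5, 100 mM KCl, 0.1 mM EDTA, 3 mM DTT, 0.05% w/v Brij-35; read at 414 nm. 45 min preincubation at 37 °C with inhibitor; initial velocities, 30-sec reads for 15 min, triplicate.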

[9] = molecular target: Prothrombin (Homo sapiens) (UniProt P00734); test: Inhibition of human thrombin at 1 nM to 1 mM using benzoylphenyl-valyl-arginine 4-nitroanilide as substrate preincubated for 45 mins measured at 30 sec intervals for 15 mins by UV/vis-spectrophotometry
In short: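 hThrombin 2.0x10-8 M with 1.0x10-3 M BzFVRPNA in 100 mM Tris-HCl pH 8.0, followed at 414 nm. Enzyme and inhibitor preincubated 45 min at 37 °C; substrate then added; initial velocities every 30 sec for 15 min, in triplicate.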

[10] = molecular target: Cytosolic carboxypeptidase 6 (Homo sapiens) (UniProt Q5VU57); test: Inhibition of human CCP6 at 1 nM to 1 mM using tubulin as substrate preincubated for 45 mins measured at 30 sec intervals for 15 mins by UV/vis-spectrophotometry
In short: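 hCCP1 or hCCP6 at 1.0x10-6 g with tubulin (12.5x10-5 g) as substrate in 20 mM Tris-HCl pH 7.5, 100 mM NaCl. Enzyme, inhibitor and buffer preincubated 45 min at 37 °C before substrate addition; run in triplicate.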

[11] = molecular target: Matrix metalloproteinase-9 (Homo sapiens, UniProt P14780); test: Inhibition of human MMP9 using fluorogenic Mca-Pro-Leu-Gly-Leu-Dpa-Ala-Arg-NH2 peptide as substrate preincubated for 45 mins measured at 30 sec intervals for 15 mins by UV/vis-spectrophotometry
In short: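 MMPs at nanomolar level with fluorogenic Mca-Pro-Leu-Gly-Leu-Dpa-Ala-Arg-NH2 substrate in 50 mM Tris-HCl pH 6.8, 10 mM CaCl2. Enzyme, inhibitor and buffer preincubated 45 min at 37 °C, then substrate added; initial velocities from 30-sec reads over 15 min, in triplicate.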

[12] = molecular target: Mast cell carboxypeptidase A (Rattus norvegicus, UniProt P21961); test: Inhibition of rat CPA3 using AAFP as substrate preincubated for 45 mins measured at 30 sec intervals for 15 mins by UV/vis-spectrophotometry
In short: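 Enzyme, inhibitor and buffer preincubated 45 min at 37 °C, then substrate added. Read at 355 nm every 30 sec for 15 min as initial velocities, in triplicate.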

Sequence of Matrix metalloproteinase-9 (P14780 whole entry): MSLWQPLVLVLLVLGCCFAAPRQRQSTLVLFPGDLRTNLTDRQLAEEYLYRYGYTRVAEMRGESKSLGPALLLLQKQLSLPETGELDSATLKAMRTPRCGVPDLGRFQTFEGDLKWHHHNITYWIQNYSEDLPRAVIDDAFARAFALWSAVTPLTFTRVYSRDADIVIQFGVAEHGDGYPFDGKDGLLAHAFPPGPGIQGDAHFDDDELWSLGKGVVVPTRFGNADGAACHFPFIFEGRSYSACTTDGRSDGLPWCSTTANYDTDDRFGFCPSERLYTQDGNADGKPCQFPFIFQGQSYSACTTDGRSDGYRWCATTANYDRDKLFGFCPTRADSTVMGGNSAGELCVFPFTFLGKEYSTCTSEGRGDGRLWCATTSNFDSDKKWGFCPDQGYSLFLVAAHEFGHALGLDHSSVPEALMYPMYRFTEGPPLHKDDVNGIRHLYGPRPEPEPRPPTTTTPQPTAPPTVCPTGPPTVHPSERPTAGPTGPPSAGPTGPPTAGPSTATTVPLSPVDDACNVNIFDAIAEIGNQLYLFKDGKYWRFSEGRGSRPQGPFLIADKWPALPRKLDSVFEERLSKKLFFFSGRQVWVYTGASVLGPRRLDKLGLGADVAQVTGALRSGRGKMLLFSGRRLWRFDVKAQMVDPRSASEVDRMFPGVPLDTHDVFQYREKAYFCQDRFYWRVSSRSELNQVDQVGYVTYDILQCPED
Sequence of Mast cell carboxypeptidase A (P21961 whole entry): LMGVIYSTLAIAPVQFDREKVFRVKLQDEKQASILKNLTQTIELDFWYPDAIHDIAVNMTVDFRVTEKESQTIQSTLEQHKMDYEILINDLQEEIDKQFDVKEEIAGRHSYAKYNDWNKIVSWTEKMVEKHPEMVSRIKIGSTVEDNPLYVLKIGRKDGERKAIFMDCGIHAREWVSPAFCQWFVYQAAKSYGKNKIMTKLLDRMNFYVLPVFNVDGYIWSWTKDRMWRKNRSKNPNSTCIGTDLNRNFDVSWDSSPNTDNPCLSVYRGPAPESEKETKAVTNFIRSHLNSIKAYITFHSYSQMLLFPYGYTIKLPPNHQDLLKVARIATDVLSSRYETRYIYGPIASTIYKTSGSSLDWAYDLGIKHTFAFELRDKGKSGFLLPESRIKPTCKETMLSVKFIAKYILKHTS
Sequence of Cytosolic carboxypeptidase 6 (Homo sapiens) (Q5VU57 whole entry): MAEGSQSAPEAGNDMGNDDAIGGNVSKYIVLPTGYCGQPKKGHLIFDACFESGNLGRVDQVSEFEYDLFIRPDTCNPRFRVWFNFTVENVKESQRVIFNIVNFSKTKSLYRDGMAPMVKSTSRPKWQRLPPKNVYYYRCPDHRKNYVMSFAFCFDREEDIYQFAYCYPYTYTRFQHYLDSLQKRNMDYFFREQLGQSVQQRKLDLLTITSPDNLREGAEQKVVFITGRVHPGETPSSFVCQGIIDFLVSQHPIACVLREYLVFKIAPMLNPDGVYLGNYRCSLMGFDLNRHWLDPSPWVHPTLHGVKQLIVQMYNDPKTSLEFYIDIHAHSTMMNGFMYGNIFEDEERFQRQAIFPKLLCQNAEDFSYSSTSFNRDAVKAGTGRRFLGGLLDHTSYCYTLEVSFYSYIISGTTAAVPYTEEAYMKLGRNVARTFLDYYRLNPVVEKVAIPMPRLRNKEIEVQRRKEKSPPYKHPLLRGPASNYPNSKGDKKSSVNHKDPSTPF
Sequence of Papain (Carica papaya) (P00784 whole entry): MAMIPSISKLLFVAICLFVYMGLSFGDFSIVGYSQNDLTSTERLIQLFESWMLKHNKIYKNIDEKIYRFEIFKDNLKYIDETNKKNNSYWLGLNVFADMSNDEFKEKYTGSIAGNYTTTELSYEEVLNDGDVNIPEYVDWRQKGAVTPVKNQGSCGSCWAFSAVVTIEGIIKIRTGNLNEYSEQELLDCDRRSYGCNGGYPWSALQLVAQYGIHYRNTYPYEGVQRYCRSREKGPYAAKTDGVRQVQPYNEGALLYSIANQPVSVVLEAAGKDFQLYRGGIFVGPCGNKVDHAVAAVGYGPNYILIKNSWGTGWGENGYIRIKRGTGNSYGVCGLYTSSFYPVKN

SMILES	Ki (Carboxypeptidase A1 [1]) [nM]	Ki (Carboxypeptidase A4) [nM]	K [3] [×10⁵ /M/s]	K [4] [×10⁻⁵ /s]	Ki (Carboxypeptidase A1 [5]) [nM]	Ki (Carboxypeptidase A1 [6]) [nM]	also measured
CC(=O)N[C@@H](CCC(=O)O)C(=O)N[C@@H](C)P(=O)(O)C[C@@H](CCc1ccccc1)C(=O)O	3.1	38.6	–	–	–	–	–
CC(=O)N[C@@H](Cc1ccc(O)cc1)C(=O)N[C@@H](C)P(=O)(O)C[C@@H](CCc1ccccc1)C(=O)O	0.107	2.6	1.44	7.6	0.53	0.16	Activity (HeLa [2]): Non-Toxic; inhibition [7]: Active
C[C@H](NC(=O)[C@H](Cc1ccc(O)cc1)NC(=O)COCCOCCNC(=O)CCOCCOCCOCCNC(=O)CCc1ccc(C(=C\C=C2\N(CCCCS(=O)(=O)O)c3ccc4c(S(=O)(=O)[O-])cc(S(=O)(=O)O)cc4c3C2(C)C)/C=C/C2=[N+](CCCCS(=O)(=O)O)c3ccc4c(S(=O)(=O)O)cc(S(=O)(=O)O)cc4c3C2(C)C)cc1)P(=O)(O)C[C@@H](CCc1ccccc1)C(=O)O	0.089	5.7	2.03	4.8	0.24	0.07	Activity (HeLa [8]): Non-Toxic; inhibition (Papain (Carica papaya)): inactive; inhibition [9]: inactive; inhibition [10]: inactive; Ki [11]: 2590 nM; Ki [12]: 0.017 nM
CC(=O)NCCOCCOCC(=O)N[C@@H](Cc1ccc(O)cc1)C(=O)N[C@@H](C)P(=O)(O)C[C@@H](CCc1ccccc1)C(=O)O	0.129	3.5	1.33	7	0.53	0.16	–
CC(=O)N[C@@H](CC(C)C)C(=O)N[C@@H](C)P(=O)(O)C[C@@H](CCc1ccccc1)C(=O)O	0.087	3.3	1.27	6	0.47	0.14	–
C[C@H](NC(=O)[C@H](Cc1ccc(O)cc1)NC(=O)COCCOCCN)P(=O)(O)C[C@@H](CCc1ccccc1)C(=O)O	0.3	5.4	–	–	–	–	–

The next lines start with results.

Ki (Carboxypeptidase A1 [1]) [nM]	Ki (Carboxypeptidase A4) [nM]	K [3] [×10⁵ /M/s]	K [4] [×10⁻⁵ /s]	Ki (Carboxypeptidase A1 [5]) [nM]	Ki (Carboxypeptidase A1 [6]) [nM]	SMILES	also measured
1.2	25.4	–	–	–	–	CC(=O)N[C@@H](CCCCN)C(=O)N[C@@H](C)P(=O)(O)C[C@@H](CCc1ccccc1)C(=O)O	–
1.7	7.5	–	–	–	–	CC(=O)N1CCC[C@H]1C(=O)N[C@@H](C)P(=O)(O)C[C@@H](CCc1ccccc1)C(=O)O	–
5.9	60.6	–	–	–	–	CC(=O)N[C@@H](CO)C(=O)N[C@@H](C)P(=O)(O)C[C@@H](CCc1ccccc1)C(=O)O	–
0.08	1.9	–	–	–	–	CC(=O)N[C@@H](CC(C)C)C(=O)N[C@@H](Cc1ccccc1)P(=O)(O)C[C@@H](CCc1ccccc1)C(=O)O	–
